# According to ChEMBL document CHEMBL4368912, “Discovery and Development of N-[4-(1-Cyclobutylpiperidin-4-yloxy)phenyl]-2-(morpholin-4-yl)acetamide Dihydrochloride (SUVN-G3031): A Novel, Potent, Selective, and Orally Active Histamine H3 Receptor Inverse Agonist with Robust Wake-Promoting Activity” (J Med Chem, 2019):
# What was measured:
# [1] = AUC (0 to 24 hrs) in Wistar rat at 1 mg/kg, iv by LC-MS/MS analysis; format: ADME, organism-based; design: time < 24 hr, dose 1 mg/kg, route intravenous; settings: in vivo; for AUC(0-t) at 24 h: Wistar; for AUC: 24 h
# Outline: (§1)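 Fasted male Wistar rats; compound in water for injection, given i.v. (2 mL/kg) or p.o. (10 mL/kg). Plasma exposure measured as AUC0-24hr.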
# [2] = Clearance in Wistar rat at 1 mg/kg, iv by LC-MS/MS analysis; format: ADME, organism-based; settings: in vivo
# Outline: (§2)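 Fasted male Wistar rats dosed i.v. in water for injection at 2 mL/kg. Clearance and half-life derived from the i.v. plasma profile.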
# [3] = Tmax in Wistar rat at 3 mg/kg, po or 1 mg/kg, iv by LC-MS/MS analysis; format: ADME, organism-based; settings: in vivo
# Outline: (§3)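 Fasted male Wistar rats were dosed orally and intravenously, with water for injection as the vehicle for both routes, at dosing volumes of 10 mL/kg p.o. and 2 mL/kg i.v.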
# [4] = Oral bioavailability in Wistar rat at 3 mg/kg by LC-MS/MS analysis; format: ADME, organism-based; settings: in vivo; outline: as §3
# [5] = AUC (0 to 24 hrs) in Wistar rat at 3 mg/kg, po by LC-MS/MS analysis; format: ADME, organism-based; design: dose 3 mg/kg, time < 24 hr, route oral; settings: in vivo; outline: as §1
# [6] = Volume of distribution at steady state in Wistar rat at 3 mg/kg, po or 1 mg/kg, iv by LC-MS/MS analysis; format: ADME, organism-based; settings: in vivo; for Vd: Wistar, read-out: Vdss; outline: as §3
# Histamine H3 receptor = Histamine H3 receptor (Homo sapiens, UniProt Q9Y5N1); assay: Displacement of [3]-RAMH from recombinant human histamine H3 receptor expressed in CHO-K1 cell membranes after 60 mins by scintillation counting
# [7] = Dissociation constant, pKa2 of the compound by potentiometric titration assay; format: physicochemical
# [8] = Partition coefficient, log P of the compound; format: physicochemical; settings: octanol/water
# [9] = Dissociation constant, pKa1 of the compound by potentiometric titration assay; format: physicochemical
# [10] = Half life in Wistar rat at 1 mg/kg, iv by LC-MS/MS analysis; format: ADME, organism-based; settings: in vivo; outline: as §2
# [11] = Lipophilicity, log D of the compound at pH 7.4; format: physicochemical; settings: buffer
# [12] = Ratio of drug uptake in Wistar rat brain to plasma at 3 mg/kg, po by LC-MS/MS analysis; format: ADME, organism-based; settings: brain and plasma, read-out: BPR
# Outline: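 Fasted male Wistar rats were dosed orally with water for injection as the vehicle. Total brain and plasma concentrations were measured at 1 h after dosing and expressed as a ratio.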
# CHO-K1 [13] = assay: Induction of phospholipidosis in CHOK1 cells up to 300 uM incubated for 24 hrs by fluorescent-labeled phospholipid probe NBD-PE based fluorescence assay; format: cell-based, Cricetulus griseus; settings: chinese hamster, cho-k1, 24 h
# CHO-K1 [14] = assay: Cytotoxicity in CHOK1 cells up to 300 uM incubated for 24 hrs by MTT assay; format: cell-based, Cricetulus griseus; settings: chinese hamster, cho-k1, 24 h
# Chain of Histamine H3 receptor (Q9Y5N1 whole entry): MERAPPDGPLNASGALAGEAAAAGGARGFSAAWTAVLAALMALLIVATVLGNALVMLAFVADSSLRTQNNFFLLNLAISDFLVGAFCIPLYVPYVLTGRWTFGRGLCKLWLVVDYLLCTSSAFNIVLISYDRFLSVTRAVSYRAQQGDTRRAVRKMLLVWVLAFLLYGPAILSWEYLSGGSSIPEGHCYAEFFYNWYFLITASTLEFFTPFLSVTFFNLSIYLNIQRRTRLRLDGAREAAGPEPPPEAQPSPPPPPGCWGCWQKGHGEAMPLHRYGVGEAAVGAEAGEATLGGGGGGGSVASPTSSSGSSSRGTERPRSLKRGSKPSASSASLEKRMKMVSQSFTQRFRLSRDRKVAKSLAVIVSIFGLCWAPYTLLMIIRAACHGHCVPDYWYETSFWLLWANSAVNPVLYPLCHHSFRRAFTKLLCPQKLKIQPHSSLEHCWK
structure (smiles),measurement,setting,value
O=C(NCCN1CCCC1)c1ccc(OC2CCN(C3CCCC3)CC2)cc1,AUC(0-t) at 24 h,[1],174 ng·h/mL
same,clearance,[2],156 mL/min/kg
same,Tmax,[3],3.33 h
same,bioavailability,[4],48%
same,AUC(0-t) at 24 h,[5],205 ng·h/mL
same,Vd,[6],135 L/kg
same,Ki,Histamine H3 receptor,2.4 nM
O=C(CN1CCC(O)CC1)Nc1ccc(OC2CCN(C3CCC3)CC2)cc1,Ki,Histamine H3 receptor,6.4 nM
CN(C)CC(=O)Nc1ccc(OC2CCN(C3CCC3)CC2)cc1,Ki,Histamine H3 receptor,6 nM
CCN(CC)CC(=O)Nc1ccc(OC2CCN(C3CCC3)CC2)cc1,Ki,Histamine H3 receptor,11.7 nM
Cc1cc(OC2CCN(C3CCC3)CC2)ccc1NC(=O)CN1CCCCC1,Ki,Histamine H3 receptor,3.3 nM
Cc1cc(OC2CCN(C3CCC3)CC2)ccc1NC(=O)CN1CCOCC1,Ki,Histamine H3 receptor,22.1 nM
C[C@@H]1CCCN1CC(=O)Nc1ccc(CN2CCOCC2)cc1,Ki,Histamine H3 receptor,915 nM
CCOC(=O)N1CCN(CC(=O)Nc2ccc(OC3CCN(C4CCC4)CC3)cc2)CC1,Ki,Histamine H3 receptor,1.07 nM
CN(C(=O)CN1CCOCC1)c1ccc(OC2CCN(C3CCC3)CC2)cc1,Ki,Histamine H3 receptor,4.89 nM
Cl.Cl.O=C(CN1CCCC1CO)Nc1ccc(OC2CCN(C3CCC3)CC2)cc1 (centres undefined),AUC(0-t) at 24 h,[1],212 ng·h/mL
same,pKa,[7],6.4
same,clearance,[2],67 mL/min/kg
same,logP,[8],2.1
same,pKa,[9],8.9
same,Tmax,[3],0.58 h
same,bioavailability,[4],10%
same,half-life,[10],1.88 h
same,AUC(0-t) at 24 h,[5],63 ng·h/mL
same,Vd,[6],9 L/kg
same,Ki,Histamine H3 receptor,1.2 nM
same,logD,[11],0.6
O=C(NCCN1CCCCC1)c1ccc(OC2CCN(C3CCC3)CC2)cc1,Ki,Histamine H3 receptor,3.2 nM
O=C(CN1CCCCCC1)Nc1ccc(OC2CCN(C3CCC3)CC2)cc1,pKa,[7],7.6
same,logP,[8],4.3
same,pKa,[9],9.2
same,Ki,Histamine H3 receptor,2.6 nM
same,logD,[11],1.7
O=C1c2ccc(OC3CCN(C4CCC4)CC3)cc2CCN1C1CCN(C2CCC2)CC1,AUC(0-t) at 24 h,[1],1740 ng·h/mL
same,Kp,[12],0.41
same,Tmax,[3],6 h
same,AUC(0-t) at 24 h,[5],1430 ng·h/mL
same,Vdss,[6],13 L/kg
Cc1cc(OC2CCN(C3CCC3)CC2)ccc1NC(=O)CN1CCCC1.Cl.Cl,AUC,[1],3345 ng·h/mL
same,Kp,[12],1.2
same,Tmax,[3],2.17 h
same,bioavailability,[4],20%
same,AUC(0-t) at 24 h,[5],1350 ng·h/mL
same,Vd,[6],27 L/kg
same,Ki,Histamine H3 receptor,1.9 nM
C[C@@H]1CCCN1CCc1ccc(NC(=O)CN2CCOCC2)cc1,Ki,Histamine H3 receptor,108 nM
C[C@@H]1CCCN1Cc1ccc(NC(=O)CN2CCOCC2)cc1,Ki,Histamine H3 receptor,3570 nM
O=C(CN1CCCCC1)Nc1ccc(OC2CCN(C3CCC3)CC2)cc1C(F)(F)F,Ki,Histamine H3 receptor,14.8 nM
Cl.Cl.O=C(CN1CCCCC1)Nc1ccc(OC2CCN(C3CCC3)CC2)cc1,AUC,[1],1855 ng·h/mL
same,pKa,[7],7.5
same,Kp,[12],36.6
same,logP,[8],3.7
same,pKa,[9],9.2
same,Tmax,[3],3.33 h
same,bioavailability,[4],37%
same,AUC(0-t) at 24 h,[5],1390 ng·h/mL
same,Vd,[6],20 L/kg
same,Ki,Histamine H3 receptor,4.8 nM
same,logD,[11],1.3
O=C(CN1CCC(F)CC1)Nc1ccc(OC2CCN(C3CCC3)CC2)cc1,Ki,Histamine H3 receptor,11 nM
O=C(CN1CCCC1)Nc1ccc(OC2CCN(C3CCC3)CC2)cc1C(F)(F)F,Ki,Histamine H3 receptor,26.9 nM
O=C(CN1CCCC1)Nc1ccc(OC2CCN(C3CCCC3)CC2)cc1,Ki,Histamine H3 receptor,3.8 nM
O=C(Cc1ccncc1)Nc1ccc(OC2CCN(C3CCC3)CC2)cc1.O=C(O)C(O)C(O)C(=O)O,AUC(0-t) at 24 h,[1],145 ng·h/mL
same,clearance,[2],113 mL/min/kg
same,Kp,[12],0.16
same,Tmax,[3],0.25 h
same,bioavailability,[4],125%
same,half-life,[10],1.12 h
same,AUC(0-t) at 24 h,[5],545 ng·h/mL
same,Vd,[6],7 L/kg
same,Ki,Histamine H3 receptor,9.51 nM
Cl.Cl.O=C(CN1CCCC1)Nc1ccc(OC2CCN(C3CCC3)CC2)cc1,AUC(0-t) at 24 h,[1],757 ng·h/mL
same,pKa,[7],7.4
same,clearance,[2],13.6 mL/min/kg
same,logP,[8],3.2
same,pKa,[9],9.1
same,Tmax,[3],3.33 h
same,bioavailability,[4],17%
same,AUC(0-t) at 24 h,[5],556 ng·h/mL
same,Vd,[6],34.8 L/kg
same,Ki,Histamine H3 receptor,1.1 nM
same,logD,[11],1.2
O=C(NCCN1CCCC1)c1ccc(OC2CCN(C3CCC3)CC2)cc1,Ki,Histamine H3 receptor,2.9 nM
O=C(Cc1cccnc1)Nc1ccc(OC2CCN(C3CCC3)CC2)cc1,Ki,Histamine H3 receptor,15.8 nM
O=C(CN1CCOCC1)Nc1ccc(N2CCN(C3CCC3)CC2)cc1,Ki,Histamine H3 receptor,532 nM
CC(=O)N1CCN(CC(=O)Nc2ccc(OC3CCN(C4CCC4)CC3)cc2)CC1,Ki,Histamine H3 receptor,5.39 nM
O=C(CN1CCOCC1)Nc1cccc(OC2CCN(C3CCC3)CC2)c1,Ki,Histamine H3 receptor,212 nM
CC(C)N1CCC(Oc2ccc(C(=O)NCCN3CCCC3)cc2)CC1,Ki,Histamine H3 receptor,10.4 nM
O=C(CN1CCOCC1)Nc1ccc(OC2CCN(C3CCC3)CC2)c(F)c1,Ki,Histamine H3 receptor,62 nM
CC(C)N1CCC(Oc2ccc(NC(=O)CN3CCOCC3)cc2)CC1.Cl.Cl,AUC(0-t) at 24 h,[1],340 ng·h/mL
same,pKa,[7],5
same,clearance,[2],48 mL/min/kg
same,Kp,[12],0.33
same,logP,[8],1.8
same,pKa,[9],8.9
same,Activity,CHO-K1 [13],Non-Toxic
same,Tmax,[3],0.42 h
same,bioavailability,[4],85%
same,AUC(0-t) at 24 h,[5],850 ng·h/mL
same,Vd,[6],6 L/kg
same,logD,[11],0.5
same,Activity,CHO-K1 [14],Non-Toxic
CC(C)N1CCC(Oc2ccc(C(=O)NCCN3CCCCC3)cc2)CC1,Ki,Histamine H3 receptor,9.5 nM
O=C(CN1CCOCC1)Nc1ccc(OC2CCN(C3CCCC3)CC2)cc1,Ki,Histamine H3 receptor,29.9 nM
O=C(CN1CCOC(CO)C1)Nc1ccc(OC2CCN(C3CCC3)CC2)cc1 (centres undefined),Ki,Histamine H3 receptor,4.05 nM
O=C(CN1CCOCC1)Nc1ccc(OC2CCNCC2)cc1,Ki,Histamine H3 receptor,> 10000 nM
CCN(C(=O)CN1CCOCC1)c1ccc(OC2CCN(C3CCC3)CC2)cc1,Ki,Histamine H3 receptor,10.8 nM
O=C(CN1CCOCC1)Nc1ccccc1OC1CCN(C2CCC2)CC1,Ki,Histamine H3 receptor,> 10000 nM
COc1cc(OC2CCN(C3CCC3)CC2)ccc1NC(=O)CN1CCOCC1,Ki,Histamine H3 receptor,90.8 nM
O=C(CN1CCC(F)(F)CC1)Nc1ccc(OC2CCN(C3CCC3)CC2)cc1,Ki,Histamine H3 receptor,23.6 nM
O=C(CN1CCOCC1)Nc1ccc(OC2CCN(C3CCC3)CC2)cc1F,Ki,Histamine H3 receptor,14.9 nM
O=C(CN1CCOCC1)Nc1ccc(OC2CCN(C3CCC3)CC2)cc1C(F)(F)F,Ki,Histamine H3 receptor,75.8 nM
O=C(CN1CCCCC1)Nc1ccc(OC2CCN(C3CCCC3)CC2)cc1,Ki,Histamine H3 receptor,4.1 nM
Cc1cc(OC2CCN(C3CCC3)CC2)ccc1NC(=O)CN1CCC[C@H]1C,Ki,Histamine H3 receptor,2.4 nM
C[C@@H]1CCCN1CC(=O)Nc1ccc(OC2CCN(C3CCC3)CC2)cc1,Ki,Histamine H3 receptor,2.6 nM
CC(C)N1CCCN(CC(=O)Nc2ccc(OC3CCN(C4CCC4)CC3)cc2)CC1,Ki,Histamine H3 receptor,0.96 nM
CC(C)N1CCC(Oc2ccc(NC(=O)CN3CCCCC3)cc2)CC1,pKa,[7],7.2
same,logP,[8],3.4
same,pKa,[9],9.4
same,Ki,Histamine H3 receptor,3.8 nM
same,logD,[11],1.6
O=C(CN1CCOCC1)Nc1ccc(CN2CCCC2)cc1,Ki,Histamine H3 receptor,114 nM
O=C(CN1CCS(=O)(=O)CC1)Nc1ccc(OC2CCN(C3CCC3)CC2)cc1,Ki,Histamine H3 receptor,9.17 nM
O=C(NCCN1CCOCC1)c1ccc(OC2CCN(C3CCC3)CC2)cc1,AUC(0-t) at 24 h,[1],255 ng·h/mL
same,clearance,[2],51 mL/min/kg
same,Kp,[12],0.07
same,Tmax,[3],1.33 h
same,bioavailability,[4],46%
same,half-life,[10],13.8 h
same,AUC(0-t) at 24 h,[5],347 ng·h/mL
same,Vd,[6],45 L/kg
same,Ki,Histamine H3 receptor,2.8 nM
C[C@@H]1CCCN1CC(=O)Nc1ccc(N2CCOCC2)cc1,Ki,Histamine H3 receptor,1460 nM
O=C(CN1CCCN(C2CCC2)CC1)Nc1ccc(OC2CCN(C3CCC3)CC2)cc1,Ki,Histamine H3 receptor,1.61 nM
